Columns and labels:
Histone deacetylase 1 = Histone deacetylase 1 (Homo sapiens, UniProt Q13547); experiment: Inhibition of recombinant human HDAC1 using fluorogenic substrate by fluorescence assay
[1] = biological target: T1, Protein deacetylase HDAC6 (Homo sapiens, UniProt Q9UBN7); experiment: Inhibition of recombinant human HDAC6 using fluorogenic substrate by fluorescence assay
T1 sequence (Q9UBN7 whole entry): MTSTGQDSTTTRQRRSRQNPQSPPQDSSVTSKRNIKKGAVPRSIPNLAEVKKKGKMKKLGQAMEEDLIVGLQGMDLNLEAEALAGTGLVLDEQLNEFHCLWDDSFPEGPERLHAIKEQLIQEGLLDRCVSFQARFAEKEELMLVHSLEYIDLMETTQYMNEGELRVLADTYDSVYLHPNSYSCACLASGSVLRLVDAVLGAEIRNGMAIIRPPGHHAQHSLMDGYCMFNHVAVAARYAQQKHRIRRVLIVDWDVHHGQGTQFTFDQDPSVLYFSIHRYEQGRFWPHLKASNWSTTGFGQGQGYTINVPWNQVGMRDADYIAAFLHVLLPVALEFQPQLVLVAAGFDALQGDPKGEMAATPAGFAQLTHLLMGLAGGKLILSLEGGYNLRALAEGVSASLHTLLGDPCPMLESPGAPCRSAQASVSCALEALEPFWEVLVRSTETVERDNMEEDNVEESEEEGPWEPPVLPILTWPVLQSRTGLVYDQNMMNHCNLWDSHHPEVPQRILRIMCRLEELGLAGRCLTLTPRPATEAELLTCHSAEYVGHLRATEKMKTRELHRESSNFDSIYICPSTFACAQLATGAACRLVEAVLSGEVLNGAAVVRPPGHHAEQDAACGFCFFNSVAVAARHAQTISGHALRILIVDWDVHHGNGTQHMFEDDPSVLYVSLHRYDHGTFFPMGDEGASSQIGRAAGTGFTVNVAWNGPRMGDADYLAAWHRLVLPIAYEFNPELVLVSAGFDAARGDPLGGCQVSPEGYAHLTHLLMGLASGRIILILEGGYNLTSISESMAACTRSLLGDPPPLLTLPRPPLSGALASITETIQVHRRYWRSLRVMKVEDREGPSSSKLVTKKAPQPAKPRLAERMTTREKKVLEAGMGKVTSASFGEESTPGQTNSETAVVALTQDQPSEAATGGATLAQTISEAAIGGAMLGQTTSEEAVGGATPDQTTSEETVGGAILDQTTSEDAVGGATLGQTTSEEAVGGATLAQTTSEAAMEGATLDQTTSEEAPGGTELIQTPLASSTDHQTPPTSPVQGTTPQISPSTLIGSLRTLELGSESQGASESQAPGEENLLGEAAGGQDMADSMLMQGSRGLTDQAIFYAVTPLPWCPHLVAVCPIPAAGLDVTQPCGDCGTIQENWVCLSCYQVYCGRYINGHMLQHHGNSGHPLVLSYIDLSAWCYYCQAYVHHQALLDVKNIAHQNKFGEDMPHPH

Histone deacetylase 7 = biological target: T2, Histone deacetylase 7 (Homo sapiens, UniProt Q8WUI4); experiment: Inhibition of recombinant human HDAC7 using fluorogenic substrate by fluorescence assay
T2 sequence (Q8WUI4 whole entry): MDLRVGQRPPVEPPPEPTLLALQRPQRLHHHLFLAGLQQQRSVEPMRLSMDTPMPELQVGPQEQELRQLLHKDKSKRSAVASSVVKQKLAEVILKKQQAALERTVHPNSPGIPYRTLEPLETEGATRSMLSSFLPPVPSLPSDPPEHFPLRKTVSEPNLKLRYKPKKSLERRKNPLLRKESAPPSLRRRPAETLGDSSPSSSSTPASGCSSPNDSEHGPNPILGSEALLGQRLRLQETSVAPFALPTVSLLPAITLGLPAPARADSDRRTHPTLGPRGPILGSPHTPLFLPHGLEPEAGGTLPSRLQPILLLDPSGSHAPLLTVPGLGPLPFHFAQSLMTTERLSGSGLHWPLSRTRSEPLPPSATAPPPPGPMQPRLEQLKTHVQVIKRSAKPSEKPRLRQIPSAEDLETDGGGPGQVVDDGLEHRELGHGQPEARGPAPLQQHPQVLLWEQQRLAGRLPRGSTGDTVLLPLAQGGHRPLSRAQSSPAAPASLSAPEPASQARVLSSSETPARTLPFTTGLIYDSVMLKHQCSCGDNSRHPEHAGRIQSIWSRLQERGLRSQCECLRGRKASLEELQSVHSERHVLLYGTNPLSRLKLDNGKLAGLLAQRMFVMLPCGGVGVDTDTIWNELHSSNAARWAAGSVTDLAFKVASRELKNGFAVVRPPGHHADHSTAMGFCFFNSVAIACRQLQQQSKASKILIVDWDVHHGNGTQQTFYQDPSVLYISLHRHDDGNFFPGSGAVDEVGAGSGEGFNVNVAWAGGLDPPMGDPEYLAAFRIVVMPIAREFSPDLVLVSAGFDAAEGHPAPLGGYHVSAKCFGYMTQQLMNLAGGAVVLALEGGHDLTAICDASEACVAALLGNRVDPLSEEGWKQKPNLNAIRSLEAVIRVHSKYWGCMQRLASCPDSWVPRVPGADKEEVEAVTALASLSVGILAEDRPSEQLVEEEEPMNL

Sus scrofa = species: Sus scrofa; experiment: Inhibition of purified porcine tubulin polymerization measured every 1 min for 30 mins
Homo sapiens = species: Homo sapiens; experiment: Inhibition of HDAC in human PC3 cells assessed as increase in histone-H3 acetylation by Western blot analysis; type: cell-based
Procedure, shortened: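 PC3 prostate cancer cells treated, then lysed in 20 mM Tris-HCl pH 7.5 with 150 mM NaCl, EDTA/EGTA, phosphatase and protease inhibitors, 0.1% Triton X-100. Lysates spun 13,000 rpm for 30 min, then immunoblotted for acetylated α-tubulin and acetylated histone H3.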

PC-3 = experiment: Antitumor activity against human PC3 cells xenografted in athymic nude mouse assessed as tumor growth inhibition at 200 mg/kg, po qd administered daily measured twice per week relative to control; type: functional; details: PC-3, po, read-out: TGI
Procedure, shortened: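 Male athymic nude mice (5–6 wk) given 1 × 10⁷ PC3 cells s.c.; randomized by tumor size at ~150–350 mm³. Oral dosing daily, vehicle 5% DMSO + 5% Cremophor in D5W. Caliper volumes twice weekly, (length × width²)/2; %TGI = {1-[(Tt/T0)/(Ct/C0)]/1-[C0/Ct]}*100 against vehicle controls.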

RPMI-8226 = experiment: Antitumor activity against human RPMI8226 cells xenografted in athymic nude mouse assessed as tumor growth inhibition at 100 mg/kg, ip qd measured twice per week relative to control; type: functional; details: RPMI-8226, ip, read-out: TGI
Procedure, shortened: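 Male athymic nude mice (5–6 wk) implanted s.c. with 1 × 10⁷ RPMI-8226 myeloma cells; randomized by tumor size at ~150–350 mm³. Daily i.p. injection, vehicle 5% DMSO + 5% Cremophor in D5W. Tumor volume by calipers twice weekly as (length × width²)/2; %TGI derived from treated vs control volume ratios at time t and time 0.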

Histone deacetylase 1, sequence (Q13547 whole entry): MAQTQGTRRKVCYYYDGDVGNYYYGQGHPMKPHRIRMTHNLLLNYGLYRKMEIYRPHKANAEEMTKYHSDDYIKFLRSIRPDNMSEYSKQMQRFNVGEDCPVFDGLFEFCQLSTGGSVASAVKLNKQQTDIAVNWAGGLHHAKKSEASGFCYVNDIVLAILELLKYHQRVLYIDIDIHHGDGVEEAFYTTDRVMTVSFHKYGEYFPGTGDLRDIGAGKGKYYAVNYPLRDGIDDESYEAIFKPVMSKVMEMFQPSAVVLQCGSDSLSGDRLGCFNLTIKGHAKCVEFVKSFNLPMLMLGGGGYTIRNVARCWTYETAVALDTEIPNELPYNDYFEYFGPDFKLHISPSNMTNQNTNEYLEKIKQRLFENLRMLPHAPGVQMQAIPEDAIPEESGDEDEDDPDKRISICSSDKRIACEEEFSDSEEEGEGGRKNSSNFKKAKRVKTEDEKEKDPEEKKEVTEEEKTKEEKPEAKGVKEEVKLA

Row | Compound | IC50 (Histone deacetylase 1) [nM] | IC50 [1] [nM] | IC50 (Histone deacetylase 7) | inhibition (Sus scrofa) | inhibition (Homo sapiens) | inhibition in vivo at 200 mg/kg (PC-3) [%] | inhibition in vivo at 100 mg/kg (RPMI-8226) [%]
1 | COc1ccc2c(C(=O)c3cc(OC)c(OC)c(OC)c3)cn(S(=O)(=O)c3cccc(/C=C/C(=O)NO)c3)c2c1 | 468 | 275 | Not Active | – | – | – | –
2 | COc1ccc2c(C(=O)c3cc(OC)c(OC)c(OC)c3)cn(Cc3ccc(C(=O)NO)cc3)c2c1 | 573 | 64.5 | – | Dose-dependent effect | Dose-dependent effect | 68.5 | 58.2
